Test results as given in PubChem BioAssay AID1381 (University of Pittsburgh Molecular Library Screening Center, 2008).
Screen size: about 220,000 compounds; about 1,000 (0.45%) were called active.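 Rule for the calls: active = plate z-score of nuclear minus cytoplasmic receptor signal below a set negative limit, without overly bright fluorescence or cell loss (cut at about -3.5 in these data, passing the limit was not always enough); inactive = the rest, inconclusive results apart.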 The list comes from a sample in which actives are over-represented; it also holds similar structures and randomly drawn compounds.

Test: inhibitors of GR-EGFP nuclear translocation, primary screen, dynein cargo transport inhibitor project, imaging, high-content, 3617.4 mouse cells (AID 1381)
Conditions: stimulated with dexamethasone, 1 µM
How it was run: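 Buffer or medium – tet-free medium with charcoal-stripped serum · Signal – automated 10x imaging of fixed Hoechst-stained cells · Also added – dexamethasone agonist, 1.0 µM final, for 30 min · Incubation – induction 48 h, compound 1 h, agonist 30 min · Read-out – GR-EGFP nuclear translocation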

[1] = measured here: cell count per field, at 20 µM
[2] = measured here: cytoplasmic GR-EGFP intensity, at 20 µM, stronger effect = higher value
[3] = measured here: nuclear GR-EGFP intensity, at 20 µM, stronger effect = lower value
[4] = measured here: cell count per field, at 50 µM
[5] = measured here: cytoplasmic GR-EGFP intensity, at 50 µM, stronger effect = higher value
[6] = measured here: nuclear GR-EGFP intensity, at 50 µM, stronger effect = lower value

COc1cccc(N2C(=O)NC(=O)/C(=C\c3ccc([N+](=O)[O-])s3)C2=O)c1
z-score (at 20 µM, stronger effect = lower value): -6.53 (active)
z-score [1]: -0.425
z-score [2]: 2.64
z-score [3]: -2.61

Cc1cccc(N2C(=O)NC(=O)/C(=C\c3cnn(-c4ccccc4)c3)C2=O)c1
z-score (at 20 µM, stronger effect = lower value): 0.124 (inactive)
z-score [1]: -0.649
z-score [2]: -0.166
z-score [3]: 0.444

O=C1NC(=O)N(c2ccc(F)cc2)C(=O)/C1=C/c1ccc2c(c1)CCCN2Cc1ccccc1
z-score (at 20 µM, stronger effect = lower value): -0.735 (inactive)
z-score [1]: -0.42
z-score [2]: 4.11
z-score [3]: 0.344

Cc1c(C(=O)O)cccc1-n1c(C)cc(/C=C2\C(=O)NC(=O)N(c3ccc4c(c3)OCO4)C2=O)c1C
z-score (at 20 µM, stronger effect = lower value): -0.66 (inactive)
z-score [1]: 0.519
z-score [2]: -0.101
z-score [3]: -0.113

Cc1ccccc1N1C(=O)NC(=O)/C(=C\c2cc(C)n(C)c2C)C1=O
z-score (at 20 µM, stronger effect = lower value): -0.127 (inactive)
z-score [1]: 0.901
z-score [2]: -0.306
z-score [3]: -0.135

CCC(C)n1c(O)c(/C=N/Nc2nc3c(c(=O)n(C)c(=O)n3C)n2C)c(=O)[nH]c1=S (stereo not given)
z-score (at 20 µM, stronger effect = lower value): -0.95 (inactive)
z-score [1]: 0.937
z-score [2]: -0.21
z-score [3]: -0.129

Cc1cc(C=C2C(=O)NC(=O)NC2=O)c(C)n1-c1ccncc1
z-score (at 20 µM, stronger effect = lower value): 1.16 (inactive)
z-score [1]: -1.04
z-score [2]: -0.229
z-score [3]: 0.621

CCN(CC)C(=O)c1ccc(NC(=O)c2cc(-n3cnnc3)ccc2Cl)cc1
z-score (at 50 µM, stronger effect = lower value): 1.07 (inactive)
z-score [4]: -0.204
z-score [5]: -0.239
z-score [6]: 0.487

c1cc2c(cc1CCNC1CCCCCC1)OCO2
z-score (at 50 µM, stronger effect = lower value): 1.01 (inactive)
z-score [4]: 0.684
z-score [5]: -0.246
z-score [6]: 0.379

OC1/C(=C/c2ccc(C(F)(F)F)cc2)N2CCC1CC2 (stereo not given)
z-score (at 20 µM, stronger effect = lower value): -1.47 (inactive)
z-score [1]: 0.879
z-score [2]: -0.265
z-score [3]: -0.69

CCCC[N+]1(C)C2CC(OC(=O)C(CO)c3ccccc3)CC1C1OC12 (stereo not given)
z-score (at 20 µM, stronger effect = lower value): -0.526 (inactive)
z-score [1]: 0.258
z-score [2]: -0.759
z-score [3]: 0.0484

CN(C)CC1Oc2ccccc2OC1(O)c1ccccc1 (stereo not given)
z-score (at 20 µM, stronger effect = lower value): -6.23 (active)
z-score [1]: 1.09
z-score [2]: 1.79
z-score [3]: -2.55

O=C1NC(=O)N(c2ccccc2)C(=O)/C1=C/c1ccc([N+](=O)[O-])s1
z-score (at 20 µM, stronger effect = lower value): -5.82 (active)
z-score [1]: 0.268
z-score [2]: 2.42
z-score [3]: -2.58

COc1ccc(NC(=O)c2cn(CCC#N)nc2-c2ccc([N+](=O)[O-])cc2)cc1
z-score (at 20 µM, stronger effect = lower value): -0.74 (inactive)
z-score [1]: 0.149
z-score [2]: -0.33
z-score [3]: -0.871

CC(c1ccccc1)(c1ccccc1)c1ccncc1
z-score (at 20 µM, stronger effect = lower value): -0.152 (inactive)
z-score [1]: -0.267
z-score [2]: -0.379
z-score [3]: -0.628
